A short description of data set [1]: melting temperature; fluorescence melt of hairpins on a sequencing array, two-state fit, raised by 9.35 °C to match UV melts. Particulars: sodium 0.088 M. Put shortly:
(§1)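 On a sequenced MiSeq flow cell, library hairpins with annealed Cy3 and quencher oligos were imaged for Cy3 fluorescence in 2.5 °C steps up to 60 °C, in 50 mM Na-HEPES pH 8.0, 25 mM NaCl. Normalisation used pre-quench Cy3 and control constructs. Bootstrapped two-state fits gave melting temperature and folding enthalpy, combined by inverse variance across four replicates and with fitted temperatures raised by 9.35 °C to match UV melts.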

Data set [2] can be described thus: folding enthalpy; higher = less favourable; fluorescence melt of hairpins on a sequencing array, two-state fit. Particulars: sodium 0.088 M. Put shortly: as §1

In the case of GTGAGCGCGAAAGCGCAC (((..(((....)))))), in data set [1], the Tm was 52.2 °C. The folding enthalpy in data set [2] was -11.1 kcal/mol.
As for GTGAGCTCGAAAGAGCAC (((..(((....)))))), the Tm in data set [1] is 65 °C. Also, the folding enthalpy in data set [2] is -9.96 kcal/mol.
As for GTGAGGCCGAAAGGCCAC (((..(((....)))))), the Tm in data set [1] came out at 50.3 °C. In addition, in data set [2], the folding enthalpy is -11.7 kcal/mol.
In the same order, the values of GTGAGGGGAAACCCTCAC (((((((....))))))) are 67.7 °C and -33.4 kcal/mol.
Taken in the same sequence, the figures for GTGAGGGGAAACCCTCGC (.(((((....))))).) were 53.5 °C and -34 kcal/mol.
Taken in the same sequence, the figures for GTGAGGGGAAACCTTCGC (.((.((....)).)).) were 33.6 °C and -21.5 kcal/mol.
As for GTGAGTGGAAACACTTAC ((.((((....)))).)), the Tm in data set [1] came out at 44.8 °C. For the same sequence, the folding enthalpy in data set [2] was -28.8 kcal/mol.
With GTGAGTGGAAACATTCAC ((((.((....)).)))), in data set [1], the Tm turned out to be 43.9 °C. Further, the folding enthalpy in data set [2] was -33.9 kcal/mol.
In the same order, the values of GTGAGTGGAAACGTTCAC ((((..(....)..)))) are 28.4 °C and -11.2 kcal/mol.
Take GTGATAGGAAACTACCAC (((.(((....))).))): the Tm in data set [1] amounted to 33.5 °C. Besides, the folding enthalpy in data set [2] was -27.3 kcal/mol.
Taken in the same sequence, the figures for GTGATATCGAAAGATCAC (((..(((....)))))) were 37.1 °C and -27.8 kcal/mol.
On to GTGATCCGAAAGGAGCAC (((.(((....))).))), for which, in data set [1], the Tm amounted to 66.4 °C. Also, the folding enthalpy in data set [2] is -41.5 kcal/mol.
In the same order, the values of GTGATCGAAAGATATCAC ((((((....)))..))) are 34.5 °C and -18 kcal/mol.
Taken in the same sequence, the figures for GTGATCGAAAGATGCCAC ((((((....)))..))) were 24.4 °C and -11.5 kcal/mol.
Take GTGATCGAAAGATTTCAC ((((((....)))..))): the Tm in data set [1] was determined as 27.6 °C. Besides, the folding enthalpy in data set [2] was -14.3 kcal/mol.
In the case of GTGATCGGAAACGACCAC (((.(((....))).))), the Tm in data set [1] worked out at 47.6 °C. The folding enthalpy in data set [2] was -42 kcal/mol.
Taken in the same sequence, the figures for GTGATCGGAAACGATCGC (.(((((....))))).) were 57.6 °C and -36.4 kcal/mol.
GTGATGGAAACATCAC ((((((....)))))): the Tm in data set [1] was 56.7 °C. Further, the folding enthalpy in data set [2] is -41.8 kcal/mol.
For the sequence GTGATGGCGAAAGCCCAC (((..(((....)))))), in data set [1], the Tm is 41.2 °C. Besides, the folding enthalpy in data set [2] was -14.6 kcal/mol.
Taken in the same sequence, the figures for GTGATGGGAAACCATCAC (((((((....))))))) were 64.6 °C and -43.8 kcal/mol.
For the sequence GTGATGGGAAACTGTCAC ((((..(....)..)))), in data set [1], the Tm is 39.1 °C. Further, in data set [2], the folding enthalpy is -32.5 kcal/mol.
In the case of GTGATTGCGAAAGCACAC (((..(((....)))))), the Tm in data set [1] worked out at 38.1 °C. Also, in data set [2], the folding enthalpy was -14.4 kcal/mol.
Turning to GTGCAACGAAAGTTACAC (((.(((....))).))), the Tm in data set [1] turned out to be 44.9 °C. The folding enthalpy in data set [2] is -22.6 kcal/mol.
As to GTGCAAGAAATTGCAC ((((((....)))))), the Tm in data set [1] was 56.6 °C. Also, the folding enthalpy in data set [2] is -36.2 kcal/mol.
Turning to GTGCAAGCGAAAGCTCAC (((..(((....)))))), in data set [1], the Tm turned out to be 42.9 °C. For the same sequence, the folding enthalpy in data set [2] is -13.4 kcal/mol.
Regarding GTGCAAGGAAACTCGCAC ((((.((....)).)))), the Tm in data set [1] was 45.1 °C. The folding enthalpy in data set [2] is -31.7 kcal/mol.
For the sequence GTGCAAGGAAACTTGTGC (..((((....))))..), the Tm in data set [1] worked out at 37.4 °C. Besides, in data set [2], the folding enthalpy was -22.4 kcal/mol.
GTGCACCGAAAGGTCCAC (((.(((....))).))): the Tm in data set [1] amounted to 45.2 °C. Moreover, the folding enthalpy in data set [2] was -27.3 kcal/mol.
GTGCACGAAAGTGCCCAC ((((((....)))..))): in data set [1], the Tm is 40.7 °C. For the same sequence, in data set [2], the folding enthalpy is -7.58 kcal/mol.
On to GTGCACGAAAGTGCGCAC ((((((....)))..))), for which the Tm in data set [1] was determined as 58 °C. Further, in data set [2], the folding enthalpy was -10.5 kcal/mol.
In the case of GTGCACGAAAGTGCTCAC ((((((....)))..))), the Tm in data set [1] is 43.3 °C. For the same sequence, the folding enthalpy in data set [2] was -7.03 kcal/mol.
For the sequence GTGCAGAAATGCAC (((((....))))), the Tm in data set [1] is 57.1 °C. The folding enthalpy in data set [2] is -25.6 kcal/mol.
As to GTGCAGCCGAAAGGCCAC (((..(((....)))))), in data set [1], the Tm is 49.1 °C. The folding enthalpy in data set [2] is -12.7 kcal/mol.
In the same order, the values of GTGCAGCGAAAGCTACAC (((.(((....))).))) are 54.1 °C and -31 kcal/mol.
GTGCAGGGAAACCTGCGC (.(((((....))))).): the Tm in data set [1] amounted to 58.9 °C. For the same sequence, the folding enthalpy in data set [2] is -26.2 kcal/mol.
For GTGCATCGAAAGATCAC (((.(((....)))))), the Tm in data set [1] worked out at 46.8 °C. Besides, in data set [2], the folding enthalpy is -24.2 kcal/mol.

The record behind these values is the array DNA melting data of Ke et al. (doi:10.1101/2024.01.08.574731).
